Test results as given in ChEMBL document CHEMBL5058577, “EUbOPEN Chemogenomics Library 2 (Multiplex)” (2022).

System: HEK-293T
Experiment: Multiplex assay against HEK293T
Type: toxicity, cell-based
Conditions: human
Method in brief: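 Cells stained live at seeding with Hoechst33342, BioTracker Green Microtubule Cytoskeleton Dye, MitoTracker Red and Annexin V Alexa Fluor 680 were imaged on a CQ1 microscope at 37°C and 5% CO2 after compound addition. Their classification by CellPathfinder machine-learning gating ran from Hoechst high-intensity objects versus normal cells, to healthy, pyknosed or fragmented nuclei among normal cells, to mitotic or apoptotic among pyknosed cells. Tubulin, mitochondrial-mass and membrane-permeability phenotypes are per cents of healthy-nucleus cells.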

[1] = 12 h, 1 µM, compound concentration 1 uM, replicate 1
[2] = 12 h, 1 µM, compound concentration 1 uM, replicate 2
[3] = 12 h, 10 µM, compound concentration 10 uM, replicate 1
[4] = 12 h, 10 µM, compound concentration 10 uM, replicate 2
[5] = 24 h, 1 µM, compound concentration 1 uM, replicate 1
[6] = 24 h, 1 µM, compound concentration 1 uM, replicate 2
[7] = 24 h, 10 µM, compound concentration 10 uM, replicate 1
[8] = 24 h, 10 µM, compound concentration 10 uM, replicate 2
[9] = 48 h, 1 µM, compound concentration 1 uM, replicate 1
[10] = 48 h, 1 µM, compound concentration 1 uM, replicate 2
[11] = 48 h, 10 µM, compound concentration 10 uM, replicate 1
[12] = 48 h, 10 µM, compound concentration 10 uM, replicate 2

CCCCC[C@H](O)/C=C/[C@H]1[C@H](O)CC(=O)[C@@H]1CCCCCCC(=O)O [ALPROSTADIL]
Population Apoptotic (%) [1]: 35% | Population Fragmented Nuclei (%) [1]: 7% | Population Healthy Nuclei (%) [1]: 79% | Population Hoechst High Intensity Objects (%) [1]: 7% | Population Membrane Permeable-Phenotype (%) [1]: 0% | Population Mitochondria Different-Phenotype (%) [1]: 42% | Population Mitotic Cells (%) [1]: 64% | Population Normal (%) [1]: 92% | Population Pyknosed Nuclei (%) [1]: 13% | Population Tubulin-Different-Phenotype (%) [1]: 28% | Total Cell Count [1]: 471 | Population Apoptotic (%) [2]: 50% | Population Fragmented Nuclei (%) [2]: 6% | Population Healthy Nuclei (%) [2]: 80% | Population Hoechst High Intensity Objects (%) [2]: 6% | Population Mitochondria Different-Phenotype (%) [2]: 55% | Population Mitotic Cells (%) [2]: 49% | Population Normal (%) [2]: 93% | Population Tubulin-Different-Phenotype (%) [2]: 18% | Total Cell Count [2]: 392 | Population Apoptotic (%) [3]: 33% | Population Fragmented Nuclei (%) [3]: 7% | Population Healthy Nuclei (%) [3]: 78% | Population Hoechst High Intensity Objects (%) [3]: 6% | Population Membrane Permeable-Phenotype (%) [3]: 1% | Population Mitochondria Different-Phenotype (%) [3]: 48% | Population Mitotic Cells (%) [3]: 66% | Population Normal (%) [3]: 93% | Population Pyknosed Nuclei (%) [3]: 14% | Population Tubulin-Different-Phenotype (%) [3]: 33% | Total Cell Count [3]: 318 | Population Healthy Nuclei (%) [4]: 75% | Population Hoechst High Intensity Objects (%) [4]: 9% | Population Membrane Permeable-Phenotype (%) [4]: 0% | Population Mitochondria Different-Phenotype (%) [4]: 64% | Population Normal (%) [4]: 90% | Population Pyknosed Nuclei (%) [4]: 17% | Population Tubulin-Different-Phenotype (%) [4]: 30% | Total Cell Count [4]: 309 | Population Apoptotic (%) [5]: 35% | Population Fragmented Nuclei (%) [5]: 9% | Population Healthy Nuclei (%) [5]: 79% | Population Hoechst High Intensity Objects (%) [5]: 3% | Population Membrane Permeable-Phenotype (%) [5]: 1% | Population Mitochondria Different-Phenotype (%) [5]: 22% | Population Mitotic Cells (%) [5]: 64% | Population Normal (%) [5]: 96% | Population Pyknosed Nuclei (%) [5]: 10% | Population Tubulin-Different-Phenotype (%) [5]: 15% | Total Cell Count [5]: 605 | Population Apoptotic (%) [6]: 34% | Population Fragmented Nuclei (%) [6]: 6% | Population Healthy Nuclei (%) [6]: 85% | Population Hoechst High Intensity Objects (%) [6]: 4% | Population Membrane Permeable-Phenotype (%) [6]: 0% | Population Mitochondria Different-Phenotype (%) [6]: 35% | Population Mitotic Cells (%) [6]: 65% | Population Normal (%) [6]: 95% | Population Pyknosed Nuclei (%) [6]: 8% | Population Tubulin-Different-Phenotype (%) [6]: 14% | Total Cell Count [6]: 526 | Population Apoptotic (%) [7]: 32% | Population Fragmented Nuclei (%) [7]: 11% | Population Healthy Nuclei (%) [7]: 76% | Population Hoechst High Intensity Objects (%) [7]: 2% | Population Membrane Permeable-Phenotype (%) [7]: 0% | Population Mitochondria Different-Phenotype (%) [7]: 26% | Population Mitotic Cells (%) [7]: 67% | Population Normal (%) [7]: 97% | Population Pyknosed Nuclei (%) [7]: 12% | Population Tubulin-Different-Phenotype (%) [7]: 23% | Total Cell Count [7]: 439 | Population Apoptotic (%) [8]: 36% | Population Fragmented Nuclei (%) [8]: 7% | Population Healthy Nuclei (%) [8]: 79% | Population Hoechst High Intensity Objects (%) [8]: 8% | Population Mitochondria Different-Phenotype (%) [8]: 50% | Population Mitotic Cells (%) [8]: 63% | Population Normal (%) [8]: 91% | Population Tubulin-Different-Phenotype (%) [8]: 22% | Total Cell Count [8]: 345 | Population Apoptotic (%) [9]: 32% | Population Fragmented Nuclei (%) [9]: 13% | Population Healthy Nuclei (%) [9]: 79% | Population Hoechst High Intensity Objects (%) [9]: 2% | Population Membrane Permeable-Phenotype (%) [9]: 2% | Population Mitochondria Different-Phenotype (%) [9]: 12% | Population Mitotic Cells (%) [9]: 67% | Population Normal (%) [9]: 97% | Population Pyknosed Nuclei (%) [9]: 7% | Population Tubulin-Different-Phenotype (%) [9]: 11% | Total Cell Count [9]: 1005 | Population Apoptotic (%) [10]: 13% | Population Fragmented Nuclei (%) [10]: 16% | Population Healthy Nuclei (%) [10]: 77% | Population Hoechst High Intensity Objects (%) [10]: 3% | Population Membrane Permeable-Phenotype (%) [10]: 0% | Population Mitochondria Different-Phenotype (%) [10]: 21% | Population Mitotic Cells (%) [10]: 86% | Population Normal (%) [10]: 96% | Population Pyknosed Nuclei (%) [10]: 6% | Population Tubulin-Different-Phenotype (%) [10]: 12% | Total Cell Count [10]: 714 | Population Apoptotic (%) [11]: 25% | Population Fragmented Nuclei (%) [11]: 15% | Population Healthy Nuclei (%) [11]: 76% | Population Hoechst High Intensity Objects (%) [11]: 2% | Population Membrane Permeable-Phenotype (%) [11]: 1% | Population Mitochondria Different-Phenotype (%) [11]: 17% | Population Mitotic Cells (%) [11]: 75% | Population Normal (%) [11]: 97% | Population Pyknosed Nuclei (%) [11]: 7% | Population Tubulin-Different-Phenotype (%) [11]: 15% | Total Cell Count [11]: 685 | Population Apoptotic (%) [12]: 20% | Population Fragmented Nuclei (%) [12]: 14% | Population Healthy Nuclei (%) [12]: 79% | Population Membrane Permeable-Phenotype (%) [12]: 0% | Population Mitochondria Different-Phenotype (%) [12]: 30% | Population Mitotic Cells (%) [12]: 80% | Population Pyknosed Nuclei (%) [12]: 6% | Population Tubulin-Different-Phenotype (%) [12]: 14% | Total Cell Count [12]: 537

COC(c1ccccc1)(c1ccccc1)[C@H](Oc1nc(C)cc(C)n1)C(=O)O [AMBRISENTAN]
Population Apoptotic (%) [1]: 38% | Population Fragmented Nuclei (%) [1]: 7% | Population Healthy Nuclei (%) [1]: 75% | Population Hoechst High Intensity Objects (%) [1]: 6% | Population Membrane Permeable-Phenotype (%) [1]: 0% | Population Mitochondria Different-Phenotype (%) [1]: 53% | Population Mitotic Cells (%) [1]: 61% | Population Normal (%) [1]: 93% | Population Pyknosed Nuclei (%) [1]: 16% | Population Tubulin-Different-Phenotype (%) [1]: 30% | Total Cell Count [1]: 249 | Population Healthy Nuclei (%) [2]: 81% | Population Hoechst High Intensity Objects (%) [2]: 11% | Population Mitochondria Different-Phenotype (%) [2]: 63% | Population Normal (%) [2]: 88% | Population Pyknosed Nuclei (%) [2]: 10% | Population Tubulin-Different-Phenotype (%) [2]: 23% | Total Cell Count [2]: 326 | Population Apoptotic (%) [3]: 33% | Population Fragmented Nuclei (%) [3]: 8% | Population Healthy Nuclei (%) [3]: 76% | Population Hoechst High Intensity Objects (%) [3]: 6% | Population Membrane Permeable-Phenotype (%) [3]: 0% | Population Mitochondria Different-Phenotype (%) [3]: 47% | Population Mitotic Cells (%) [3]: 66% | Population Normal (%) [3]: 93% | Population Pyknosed Nuclei (%) [3]: 15% | Population Tubulin-Different-Phenotype (%) [3]: 23% | Total Cell Count [3]: 383 | Population Apoptotic (%) [4]: 56% | Population Fragmented Nuclei (%) [4]: 5% | Population Healthy Nuclei (%) [4]: 80% | Population Hoechst High Intensity Objects (%) [4]: 13% | Population Mitochondria Different-Phenotype (%) [4]: 57% | Population Mitotic Cells (%) [4]: 43% | Population Normal (%) [4]: 86% | Population Pyknosed Nuclei (%) [4]: 14% | Population Tubulin-Different-Phenotype (%) [4]: 18% | Total Cell Count [4]: 262 | Population Apoptotic (%) [5]: 37% | Population Fragmented Nuclei (%) [5]: 9% | Population Healthy Nuclei (%) [5]: 76% | Population Hoechst High Intensity Objects (%) [5]: 4% | Population Membrane Permeable-Phenotype (%) [5]: 1% | Population Mitochondria Different-Phenotype (%) [5]: 30% | Population Mitotic Cells (%) [5]: 62% | Population Normal (%) [5]: 95% | Population Pyknosed Nuclei (%) [5]: 14% | Population Tubulin-Different-Phenotype (%) [5]: 19% | Total Cell Count [5]: 313 | Population Apoptotic (%) [6]: 43% | Population Healthy Nuclei (%) [6]: 82% | Population Hoechst High Intensity Objects (%) [6]: 7% | Population Membrane Permeable-Phenotype (%) [6]: 0% | Population Mitochondria Different-Phenotype (%) [6]: 39% | Population Mitotic Cells (%) [6]: 56% | Population Normal (%) [6]: 92% | Population Pyknosed Nuclei (%) [6]: 8% | Population Tubulin-Different-Phenotype (%) [6]: 16% | Total Cell Count [6]: 404 | Population Apoptotic (%) [7]: 30% | Population Fragmented Nuclei (%) [7]: 10% | Population Healthy Nuclei (%) [7]: 73% | Population Hoechst High Intensity Objects (%) [7]: 4% | Population Membrane Permeable-Phenotype (%) [7]: 0% | Population Mitochondria Different-Phenotype (%) [7]: 34% | Population Mitotic Cells (%) [7]: 69% | Population Normal (%) [7]: 95% | Population Pyknosed Nuclei (%) [7]: 15% | Population Tubulin-Different-Phenotype (%) [7]: 18% | Total Cell Count [7]: 441 | Population Apoptotic (%) [8]: 44% | Population Fragmented Nuclei (%) [8]: 8% | Population Healthy Nuclei (%) [8]: 78% | Population Hoechst High Intensity Objects (%) [8]: 12% | Population Mitochondria Different-Phenotype (%) [8]: 41% | Population Mitotic Cells (%) [8]: 55% | Population Normal (%) [8]: 87% | Population Pyknosed Nuclei (%) [8]: 12% | Population Tubulin-Different-Phenotype (%) [8]: 17% | Total Cell Count [8]: 318 | Population Apoptotic (%) [9]: 27% | Population Fragmented Nuclei (%) [9]: 17% | Population Healthy Nuclei (%) [9]: 72% | Population Hoechst High Intensity Objects (%) [9]: 2% | Population Membrane Permeable-Phenotype (%) [9]: 3% | Population Mitochondria Different-Phenotype (%) [9]: 22% | Population Mitotic Cells (%) [9]: 72% | Population Normal (%) [9]: 97% | Population Pyknosed Nuclei (%) [9]: 10% | Population Tubulin-Different-Phenotype (%) [9]: 13% | Total Cell Count [9]: 600 | Population Apoptotic (%) [10]: 40% | Population Fragmented Nuclei (%) [10]: 12% | Population Healthy Nuclei (%) [10]: 80% | Population Hoechst High Intensity Objects (%) [10]: 3% | Population Membrane Permeable-Phenotype (%) [10]: 0% | Population Mitochondria Different-Phenotype (%) [10]: 23% | Population Mitotic Cells (%) [10]: 59% | Population Normal (%) [10]: 96% | Population Pyknosed Nuclei (%) [10]: 7% | Population Tubulin-Different-Phenotype (%) [10]: 10% | Total Cell Count [10]: 605 | Population Apoptotic (%) [11]: 26% | Population Fragmented Nuclei (%) [11]: 14% | Population Healthy Nuclei (%) [11]: 77% | Population Hoechst High Intensity Objects (%) [11]: 2% | Population Membrane Permeable-Phenotype (%) [11]: 1% | Population Mitochondria Different-Phenotype (%) [11]: 18% | Population Mitotic Cells (%) [11]: 73% | Population Normal (%) [11]: 97% | Population Pyknosed Nuclei (%) [11]: 8% | Population Tubulin-Different-Phenotype (%) [11]: 13% | Total Cell Count [11]: 711 | Population Apoptotic (%) [12]: 53% | Population Healthy Nuclei (%) [12]: 79% | Population Hoechst High Intensity Objects (%) [12]: 7% | Population Membrane Permeable-Phenotype (%) [12]: 0% | Population Mitochondria Different-Phenotype (%) [12]: 27% | Population Mitotic Cells (%) [12]: 46% | Population Normal (%) [12]: 92% | Population Pyknosed Nuclei (%) [12]: 5% | Population Tubulin-Different-Phenotype (%) [12]: 15% | Total Cell Count [12]: 480
